These results are taken from ChEMBL document CHEMBL4513216, “Probing the Open Global Health Chemical Diversity Library for Multistage-Active Starting Points for Next-Generation Antimalarials” (ACS Infect Dis, 2020).

This data set can be described thus: Toxicity liver stage against HepG2, at 10uM. The class given is cell-based. On the set-up: test concentration 10 uM, cell line HepG2-A16-CD81EGFP. The conditions noted are these: human, HepG2-A16-CD81EGFP cells; read-out: INHIBITION
The method in brief: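 Uninfected HepG2-A16-CD81EGFP cells, 3 × 10^3 per well, 1536-well, plated on prespotted compound at 10 μM final, parasite-free screening media added to match infected plates; puromycin 10 μM positive, DMSO 0.5% negative; run in parallel with 48 h PbLuc assay at 37 °C, 5% CO2; viability by CellTiter-Glo luminescence, normalized to controls.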

Consider `Fc1cnc(N2CCN(Cc3ccc(-c4cc[nH]n4)o3)CC2)nc1`, for which the cytotoxicity at 10 µM is -6%.
To `COC(=O)CNC(=O)c1c(-n2cnnn2)sc2c1CCCC2` belongs 10.6%; to `COc1cc(C2Nc3cc(Cl)ccc3C3=NCCN32)ccc1O` (stereo not drawn), -29.3%.
Regarding `Cc1ccc(C)c(N2CCN(CC3(O)CCNC3)CC2)c1` (stereo not drawn), the cytotoxicity at 10 µM was -5.83%.
The same measure for `CC(c1ccco1)N(C(=O)c1cc2c([nH]c1=O)CCCC2=O)C1CC1` (stereo not drawn): -3.21%; for `Cn1cc(C2=CCN(CCCC(=O)Nc3ccc(C#N)cc3)CC2)cn1`: -6.84%; for `NC(=O)[C@H]1CCCN1C(=O)c1csc(-c2ccc(C(F)(F)F)cc2)n1`: -0.187%.
The same measure for `CCOCCCNC(=O)C1(C)CCC(=O)N1c1ccccc1F` (stereo not drawn): -4.42%; for `Cc1ccc(C2CSCCN2C(=O)c2ccc(C(N)=O)cc2)o1` (stereo not drawn): -2.12%.
The same measure for `CCn1c(C)nnc1CN(C)C1CCN(CC2CCC2)C1` (stereo not drawn): -11.5%.
Take `CCC[C@H]1CN(S(=O)(=O)c2ccc(CC)s2)C[C@@H]1N`: the cytotoxicity at 10 µM is 4.69%.
The same measure for `Cc1nc(CN2CCN(C)C(=O)C23CCN(CC2CCCC2)CC3)cs1`: 11%; for `CC(=O)N1CCC(c2nnc3ccc(C(=O)NC(C)C)cn23)C1` (stereo not drawn): 6.37%.
As to `CCS(=O)(=O)N1CCc2c(cnc(-c3cccnc3)c2C(=O)O)C1`, the cytotoxicity at 10 µM worked out at 2.66%.
To `CN(C)C(=O)CS(=O)(=O)Cc1cc(Cl)c2c(c1)OCCO2` belongs 1.38%.
As for `CCN1C(=O)CC(c2cnn(C)c2)C12CCN(C(=O)c1ccc[nH]1)CC2` (stereo not drawn), the cytotoxicity at 10 µM was 8.82%.
To `CN(C)CCN1C[C@@H]2CN(C(=O)C3CCOC3)C[C@@H]2C1=O` (stereo partly drawn) belongs -5.18%.
With `CNCC(=O)N1CCCC(c2ccnc(Nc3cnccn3)n2)C1` (stereo not drawn), the cytotoxicity at 10 µM is -11.6%.
To `CC1=N[C@@]2(CC[C@@H]3CN(S(=O)(=O)CC(C)C)C[C@@H]32)C(=O)N1C` belongs -84.6%; to `CC(C)(C)C(=O)N1CCN(CCOc2cccc(C#N)c2)CC1`, 3.53%.
The same measure for `CN(C)S(=O)(=O)N1CCOC(c2cccc(-c3cncnc3)n2)C1` (stereo not drawn): 3.71%; for `Cc1cccc(CN2CCc3nnc(CN4CCCCC4)n3CC2)n1`: -1.45%; for `CN(C)CC(=O)N1Cc2cc(-c3cc[nH]n3)ccc2C1c1cnco1` (stereo not drawn): 21.4%.
To `O=C(NCCn1ccnc1-c1cc2n(n1)CCNC2)c1ccc(F)cc1` belongs -16.9%; to `Cc1cccc(CN2CCCC[C@H]3CN(c4ncccn4)C[C@H]32)c1`, 1.18%; to `O=C(O)c1cccnc1N1CCN(Cc2ccc(F)cc2)C(CCO)C1` (stereo not drawn), 12.3%.
As for `CNc1nc(N2CCC3(CCCNC3=O)C2)nc2c1CCC2` (stereo not drawn), the cytotoxicity at 10 µM is -4.95%.
To `Cc1nc(-c2ccc(C(=O)O)cc2)cc(C2CCN(C(C)C)C2)n1` (stereo not drawn) belongs 6.62%; to `CNC(=O)CC1CC2(CCN(Cc3nccs3)CC2)c2ccccc21` (stereo not drawn), -15%.
`CC(C)c1cc(C(=O)N2CCc3ccccc3C2C(=O)O)nn1C` (stereo not drawn): the cytotoxicity at 10 µM was -2.53%.
As for `CN(C)C(=O)C1(CCCc2ccncc2)CCCN1` (stereo not drawn), the cytotoxicity at 10 µM stood at 0.59%.
The same measure for `CN1C(=O)CC(c2cnn(C)c2)C12CCN(C(=O)c1cscn1)CC2` (stereo not drawn): -76.6%; for `O=C(NCCn1nc2ccccn2c1=O)c1cc(C2CC2)[nH]n1`: 0.763%; for `c1c(-c2nc(CN3CCOCC3)no2)nnn1CC1CCCCC1`: 3.15%.
The same measure for `CCNC(=O)[C@@H]1C[C@@H](NC(=O)c2ccc(C)cc2O)CN1CCCSC`: -125%.
With `Cn1cccc1CCC(=O)N1CCC2(CC1)c1ccccc1CC2O` (stereo not drawn), the cytotoxicity at 10 µM was -8.57%.
To `CCN(C(=O)Nc1nccs1)C(C)c1cccc(O)c1` (stereo not drawn) belongs -2.11%.
To `Cn1cc(CN2CCCC3(CCN(c4nncs4)C3)C2)cn1` (stereo not drawn) belongs 5.41%.
